Source: PubChem BioAssay AID552 (SRMLSC, 2006)
Out of some 20,000 compounds screened, about 10 (0.05%) were called active. Cut-off read from the data, not from the text of the source: active = inhibition above about 40%; inactive = the rest. This excerpt belongs to a sample that is enriched for actives.

assay: growth inhibitors of wild type E. coli, primary screen, strain BW25113 wild type, absorbance readout (AID 552); details: OD600, at 10 µM, active compounds read high;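 note: bacteria exposed to compound for 20 hours at 37 °C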
Procedure, shortened: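 assay system = bacterial strain in a whole-cell growth screen | quantity = inoculum from a 1:1000 dilution of a 1.5 h subculture | buffer or medium = LB broth with 50 µg/mL kanamycin | compound dosing = one dose, 10 µM final | schedule = compound exposure of 20 h at 37 °C | technique = absorbance at 615 nm as a measure of bacterial growth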

inhibition, inactive:
COC(=O)c1ccc(Oc2nc(NC(C)C)nc(SC)n2)cc1 -19.1%, C=CCNC(=O)CSc1nc2sc(C)c(C)c2c(=O)[nH]1 -0.815%, Cc1cc(C)cc(N(C(C)C(=O)Nc2c(C)n(C)n(-c3ccccc3)c2=O)S(C)(=O)=O)c1 (configuration not stated) -10.4%, CCCCn1c(CN2CCN(CCO)CC2)nc2ccccc21 -3.29%, Cc1nonc1NC(=O)c1ccccc1Br -2.2%, CNC(=O)NCCN1CCCC1=O 7.98%, COC(=O)Cc1c(C)c2ccc(OCC(=O)NCc3ccc4c(c3)OCO4)cc2oc1=O -21.1%, O=C(Nc1ccccc1N1CCCCC1)c1cccc(F)c1 0.18%, O=C(O)Cc1ccc(NC(=O)c2cccs2)cc1 -19.2%, C/C(N)=C(\C#N)C(=O)NCCc1ccccn1 -3.41%, COc1c(C(=O)N2CCCC2)ccc2ccccc12 -8.42%, CCCn1c(C(O)c2cc(OC)ccc2OC)nc2ccccc21 (configuration not stated) -24.6%, COc1ccc(CSc2nc(N3CCOCC3)c3c(c2C#N)CC(C)(C)OC3)cc1 -19.4%, O=C(CCN1C(=O)c2ccccc2C1=O)NCCN1CCOCC1 0.59%, COc1cc(NS(=O)(=O)c2ccccc2)ccc1-n1nc(C)cc1C -15.6%, CC1(C)CC(=O)C=C(NCc2ccncc2)C1 -1.29%, CCc1cc(Br)ccc1NC(=O)C1CCCO1 (configuration not stated) -16.5%, COc1ccccc1-c1cc(C(=O)NCCCn2ccnc2)no1 -4.16%, Cc1cc(C)c2c(n1)nn1c(N3CCN(c4cccc(Cl)c4)CC3)cc(C)nc21 -4.02%, Cc1nn(-c2ccccc2)c2[nH]c(C(F)(F)F)cc(=O)c12 -5.63%, Cc1cc(C)c(C#N)c(SCc2[nH]nc3c2C(c2ccccc2)C(C#N)=C(N)O3)n1 (configuration not stated) -3.73%, O=C(CSc1nc(-c2ccco2)cc(C(F)(F)F)n1)N1CCc2ccccc2C1 -19.6%, O=C(NCc1ccco1)c1cc(-c2cccnc2)nc2ccc(Cl)cc12 -19.8%, COc1cc(-c2nc(S(=O)(=O)c3ccc(Cl)cc3)c(N(C)C)o2)cc(OC)c1OC -0.36%, Cc1noc(C)c1C(=O)Nc1ccccn1 -22.1%, COCCOC(=O)C1=C(C)NC(=O)CC1c1cc2c(cc1Br)OCO2 (configuration not stated) -1.9%, CCn1c(CNC(=O)c2ccc(OC)c(OC)c2)nnc1SCC(=O)Nc1ccccc1 -11.8%, COc1ccc(OC)c(C(=O)c2ccc(C(=O)O)cc2)c1 -4.3%, O=C(OCc1ccccc1F)c1ccc2c(c1)OCCO2 6.06%, COC(=O)Nc1c(C)n(C)n(-c2ccccc2)c1=O -2.62%, Cc1cc(C)nc(NC2=NCC(=O)N2c2ccc(Cl)cc2)n1 1.06%, CCOC(=O)Cc1csc(NC(=O)CN(C)S(=O)(=O)c2ccc3c(c2)CCC(=O)N3)n1 3.09%, COC(=O)c1ccc(C2CC(=O)Nc3cc(OC)c(OC)cc32)cc1 (configuration not stated) -20.6%, COC(=O)C1=C(C)Nc2ncnn2C1c1ccco1 (configuration not stated) -13.1%, Cc1cc(C)n(C(=O)c2ccc(S(=O)(=O)N3CCCC3)cc2)n1 -20.2%, Cc1cccc(C(=O)Nc2ccc(CC(=O)O)cc2)c1 -0.63%, Cc1ccc(NC2=NC(c3ccccc3)n3c(nc(C)cc3=O)N2)cc1 (configuration not stated) -1.73%, O=C(CSc1nc2ccccc2o1)N1CCN(c2ccccc2)CC1 -25.4%, N#CC1=C(N)C(C#N)(C#N)[C@H](c2ccsc2)[C@H]2COCC=C12 -0.035%, CCc1nnc(NC(=O)c2ccc(S(=O)(=O)NC3CCCCC3)cc2)s1 -3.77%, CCc1ccccc1NC(=O)CSc1nnc([C@@H](NC(=O)OC(C)(C)C)C(C)CC)o1 (some centres not stated) -15.5%, CCOc1ccc(Cn2nnc(C(=O)Nc3ccc(OC)cc3OC)c2N)cc1 1.62%
